Experimental data as given in ChEMBL document CHEMBL5233289, “Synthesis of Quinoline and Dihydroquinoline Embelin Derivatives as Cardioprotective Agents” (J Nat Prod, 2023).
Active and inactive are the calls of the source. The rule behind the calls is not given here.

How the values were obtained:
H9c2 [1] = assay: Antioxidant activity against rat H9c2 cells assessed as reduction in doxorubicin-induced oxidative stress by measuring reduction in intracellular ROS level at 1 mM incubated for 24 hrs by DCFH-DA staining based fluorometric analysis
MCF7 = assay: Antagonizing activity against doxorubicin-induced antitumor activity in human MCF7 cells assessed as cell viability at 20 uM incubated for 24 hrs in presence of doxorubicin by MTT assay; type: toxicity, cell-based; settings: mcf7, 24 h
Procedure, shortened: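 MCF-7 human breast cancer cells in DMEM with 10% FBS, 37 °C, 5% CO2. They were co-treated with compound (20 μM) plus DOX (1 μM) for 24 h. Viability was read by MTT: 1 h at 37 °C, formazan in DMSO, A540. Mean ± SD, n = 3.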

H9c2 [2] = assay: Cardioprotective activity against rat H9c2 cells assessed as reduction in doxorubicin-induced cardiotoxicity by measuring cell viability at 20 uM incubated for 24 hrs in presence of doxorubicin by MTT assay; type: functional
Procedure, shortened: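 H9c2 rat cardiomyocytes in DMEM with 10% FBS, seeded for 24 h, then co-treated with compound (20 μM) and DOX (1 μM) for 24 h. MTT added for 1 h at 37 °C, formazan dissolved in DMSO, absorbance read at 540 nm. DOX alone served as positive control. Mean ± SD, n = 3.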

H9c2 [3] = assay: Activation of Akt in rat H9c2 cells assessed as increase in Akt phosphorylation at 20 uM in presence of doxorubicin by immunoblot analysis; type: cell-based; settings: filed as activator
Procedure, shortened: (§1)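 H9c2 cell lysates after DOX (1 μM) alone or with derivative (20 μM) were run on SDS-PAGE and transferred to PVDF. Blots were probed for pAkt, Akt, pERK1/2, ERK1/2, Bax and Bcl-2, with β-actin as loading control. Detection used HRP secondary (2 h) and ECL, with densitometric quantification. Mean ± SD, n = 3.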

H9c2 [4] = assay: Cardioprotective activity against doxorubicin-treated rat H9c2 cells assessed as decrease in Bax protein expression at 20 uM in presence of doxorubicin by immunoblot analysis; type: functional, cell-based
Procedure, shortened: as §1

[5] = target: Mitogen-activated protein kinase 1 and 3 (ERK2 and ERK1) (Rattus norvegicus) (UniProt P63086+P21708); assay: Inhibition of doxorubicin-induced ERK1/2 activation in rat H9c2 cells assessed as reduction in ERK1/2 phosphorylation at 20 uM in presence of doxorubicin by immunoblot analysis; type: cell-based
Procedure, shortened: as §1

H9c2 [6] = assay: Cardioprotective activity against doxorubicin-treated rat H9c2 cells assessed as increase in Bcl2 protein expression at 20 uM in presence of doxorubicin by immunoblot analysis; type: functional, cell-based
Procedure, shortened: as §1

H9c2 [7] = assay: Induction of oxidative stress in rat H9c2 cells assessed as increase in intracellular ROS level at 20 uM incubated for 24 hrs by DCFH-DA staining based fluorometric analysis; type: toxicity, cell-based; settings: h9c2, 24 h
Procedure, shortened: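 Intracellular ROS in H9c2 cells. Cells were treated with compound (20 μM) alone or with DOX (1 μM) over 24 h, with NAC (1 mM) as ROS inhibitor. They were then loaded with 10 μM DCFH-DA for 30 min at 37 °C in the dark. Fluorescence was read at 485/550 nm. Mean ± SD, n = 3.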

H9c2 [8] = assay: Antioxidant activity against rat H9c2 cells assessed as reduction in doxorubicin-induced oxidative stress by measuring reduction in intracellular ROS level at 20 uM incubated for 24 hrs by DCFH-DA staining based fluorometric analysis
[9] = Cytotoxicity against mouse J774.A1 cells assessed as cell viability at 20 uM incubated for 24 hrs by MTT assay (reference value: 100%); type: toxicity, cell-based; settings: read-out: Activity
Procedure, shortened: (§2)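 J774A.1 murine macrophages or H9c2 rat cardiomyocytes, grown in DMEM with 10% FBS and 1% pen/strep, were seeded for 24 h and then incubated with compound alone for 24 h. MTT reagent was added for 1 h at 37 °C, formazan dissolved in DMSO, absorbance at 540 nm. Results relative to untreated cells, mean ± SD, n = 3.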

[10] = Cytotoxicity against rat H9c2 cells assessed as cell viability at 20 uM incubated for 24 hrs by MTT assay (reference value: 100%); type: toxicity, cell-based; settings: read-out: Activity
Procedure, shortened: as §2

[11] = Cytotoxicity against mouse J774.A1 cells assessed as cell viability at 10 uM incubated for 24 hrs by MTT assay (reference value: 100%); type: toxicity, cell-based; settings: read-out: Activity
Procedure, shortened: as §2

[12] = Cytotoxicity against rat H9c2 cells assessed as cell viability at 10 uM incubated for 24 hrs by MTT assay (reference value: 100%); type: toxicity, cell-based; settings: read-out: Activity
Procedure, shortened: as §2

Mitogen-activated protein kinase 1 and 3 (ERK2 and ERK1) (Rattus norvegicus), sequence (P21708 whole entry, looked up): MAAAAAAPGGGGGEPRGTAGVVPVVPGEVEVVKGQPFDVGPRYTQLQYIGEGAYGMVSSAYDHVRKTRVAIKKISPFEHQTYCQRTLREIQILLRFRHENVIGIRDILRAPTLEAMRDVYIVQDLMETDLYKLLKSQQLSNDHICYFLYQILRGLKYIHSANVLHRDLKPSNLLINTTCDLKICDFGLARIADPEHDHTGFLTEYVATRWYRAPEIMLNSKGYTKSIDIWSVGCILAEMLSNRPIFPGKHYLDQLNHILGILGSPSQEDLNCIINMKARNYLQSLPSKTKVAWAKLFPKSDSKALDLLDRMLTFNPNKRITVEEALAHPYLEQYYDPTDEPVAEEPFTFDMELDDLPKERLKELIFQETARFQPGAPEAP
Mitogen-activated protein kinase 1 and 3 (ERK2 and ERK1) (Rattus norvegicus), sequence (P63086 whole entry, looked up): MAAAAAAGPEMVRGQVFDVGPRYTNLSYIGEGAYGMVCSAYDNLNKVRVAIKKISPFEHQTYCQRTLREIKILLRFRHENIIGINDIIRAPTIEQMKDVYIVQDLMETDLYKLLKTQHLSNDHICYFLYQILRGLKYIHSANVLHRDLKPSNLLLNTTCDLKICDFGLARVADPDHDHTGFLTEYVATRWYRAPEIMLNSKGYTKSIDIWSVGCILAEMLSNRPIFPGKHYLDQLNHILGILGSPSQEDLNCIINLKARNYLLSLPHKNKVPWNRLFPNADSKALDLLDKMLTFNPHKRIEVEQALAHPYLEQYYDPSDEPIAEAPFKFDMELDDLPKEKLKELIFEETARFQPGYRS

Row | Compound | Activity (H9c2 [1]) | Activity (MCF7) | Activity (H9c2 [2]) [%] | Activity (H9c2 [3]) | Activity (H9c2 [4]) | inhibition [5] | Activity (H9c2 [6]) | Activity (H9c2 [7]) | Activity (H9c2 [8]) | viability at 24 h, 20 µM [9] [%] | viability at 24 h, 20 µM [10] [%] | viability at 24 h, 10 µM [11] [%] | viability at 24 h, 10 µM [12] [%]
1 | CC(=O)N[C@@H](CS)C(=O)O | Active |  |  |  |  |  |  |  |  |  |  |  | 
2 | CCCCCCCCCCCC1=C(O)C(=O)c2c(nc3ccccc3c2-c2ccc(F)cc2)C1=O |  | Toxic | 81.4 |  |  |  |  |  |  |  |  |  | 
3 | CCCCCCCCCCCC1=C(O)C(=O)C2=C(Nc3ccccc3C2c2ccc(C)c(C)c2)C1=O (stereo not given) |  | Non-Toxic |  | Active | Active | Active | Active | Non-Toxic | Active |  |  |  | 
4 | CCCCCCCCCCCC1=C(O)C(=O)c2c(nc3ccc(OC)cc3c2-c2ccc([N+](=O)[O-])cc2)C1=O |  | Non-Toxic | 84.3 | Active | Active | Active | Active | Non-Toxic | Active | 76.3 | 94.4 | 81.9 | 99.2
5 | CCCCCCCCCCCC1=C(O)C(=O)c2c(nc3ccccc3c2-c2ccc(Br)cc2)C1=O |  | Non-Toxic | 83.4 | Active | Active | Active | Active | Non-Toxic | Active |  |  |  | 
6 | CCCCCCCCCCCC1=C(O)C(=O)c2c(nc3ccc(Br)cc3c2-c2ccc([N+](=O)[O-])cc2)C1=O |  | Non-Toxic | 91.2 | Active | Active | Active | Active | Non-Toxic | Active |  |  |  | 
7 | CCCCCCCCCCCC1=C(O)C(=O)c2c(nc3ccccc3c2-c2ccc([N+](=O)[O-])cc2)C1=O |  | Non-Toxic |  | Active | Active | Active | Active | Non-Toxic | Active |  |  |  | 
